Source: ChEMBL document CHEMBL1811881, “Development of 3-substituted-androsterone derivatives as potent inhibitors of 17β-hydroxysteroid dehydrogenase type 3” (Bioorg Med Chem, 2011)
Activity calls are given as the source filed them. The rule behind the calls is not given here.

Experiments:
[1] = target: T1, 17-beta-hydroxysteroid dehydrogenase type 3 (Homo sapiens) (UniProt P37058); test: Inhibition of 17Beta-HSD3 expressed in homogenized HEK293 cells assessed as transformation of [14C]-4-androstene-3,17-dione into [14C]-testosterone in presence of NADPH at 0.01 uM; assay type: cell-based
T1 sequence (whole entry): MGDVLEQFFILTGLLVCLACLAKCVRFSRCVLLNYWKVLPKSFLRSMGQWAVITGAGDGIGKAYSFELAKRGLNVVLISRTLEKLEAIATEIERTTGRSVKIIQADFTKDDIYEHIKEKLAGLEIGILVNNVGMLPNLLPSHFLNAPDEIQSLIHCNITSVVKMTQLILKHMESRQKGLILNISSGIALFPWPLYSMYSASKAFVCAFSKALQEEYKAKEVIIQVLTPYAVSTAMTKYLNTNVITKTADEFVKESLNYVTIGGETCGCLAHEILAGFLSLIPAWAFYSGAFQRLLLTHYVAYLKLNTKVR
How it was run: (§1)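 HEK-293 cells overexpressing 17β-HSD3 were briefly homogenized. The enzyme assay measured conversion of 50 nM [4-14C]-4-androstene-3,17-dione to [14C]-testosterone with NADPH in excess (5 mM). Inhibitor was dissolved in ethanol, and the ethanol-only control was used to derive % inhibition at each concentration. Error 10%.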

[2] = target: T1, 17-beta-hydroxysteroid dehydrogenase type 3 (Homo sapiens); test: Inhibition of 17Beta-HSD3 expressed in homogenized HEK293 cells assessed as transformation of [14C]-4-androstene-3,17-dione into [14C]-testosterone in presence of NADPH at 0.1 uM; assay type: cell-based; how it was run: as §1
[3] = target: T1, 17-beta-hydroxysteroid dehydrogenase type 3 (Homo sapiens); test: Inhibition of 17Beta-HSD3 expressed in homogenized HEK293 cells assessed as transformation of [14C]-4-androstene-3,17-dione into [14C]-testosterone in presence of NADPH at 1 uM; assay type: cell-based; how it was run: as §1
[4] = target: T1, 17-beta-hydroxysteroid dehydrogenase type 3 (Homo sapiens); test: Inhibition of 17Beta-HSD3 expressed in intact HEK293 cells assessed as transformation of [14C]-4-androstene-3,17-dione into [14C]-testosterone in presence of NADPH at 1 uM after 1 hr incubation; assay type: cell-based
How it was run: (§2)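 HEK-293 cells were grown in MEM with 10% FBS at 37 °C under 5% CO2, seeded at 200,000 cells/well, and transfected with 2 µg/well of a 17β-HSD3 expression plasmid. Intact cells then got 50 nM [4-14C]-4-androstene-3,17-dione plus inhibitor in ethanol (0.5% v/v) for 1 h. Radiolabelled steroids were extracted from the medium and quantified. Triplicate; % transformation was used to derive IC50.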

[5] = target: T2, Androgen receptor (Mus musculus) (UniProt P19091); test: Activation of androgen receptor in androgen-sensitive (AR+) mouse Shionogi cells assessed as stimulation of cell proliferation after 10 days relative to control
T2 sequence (whole entry): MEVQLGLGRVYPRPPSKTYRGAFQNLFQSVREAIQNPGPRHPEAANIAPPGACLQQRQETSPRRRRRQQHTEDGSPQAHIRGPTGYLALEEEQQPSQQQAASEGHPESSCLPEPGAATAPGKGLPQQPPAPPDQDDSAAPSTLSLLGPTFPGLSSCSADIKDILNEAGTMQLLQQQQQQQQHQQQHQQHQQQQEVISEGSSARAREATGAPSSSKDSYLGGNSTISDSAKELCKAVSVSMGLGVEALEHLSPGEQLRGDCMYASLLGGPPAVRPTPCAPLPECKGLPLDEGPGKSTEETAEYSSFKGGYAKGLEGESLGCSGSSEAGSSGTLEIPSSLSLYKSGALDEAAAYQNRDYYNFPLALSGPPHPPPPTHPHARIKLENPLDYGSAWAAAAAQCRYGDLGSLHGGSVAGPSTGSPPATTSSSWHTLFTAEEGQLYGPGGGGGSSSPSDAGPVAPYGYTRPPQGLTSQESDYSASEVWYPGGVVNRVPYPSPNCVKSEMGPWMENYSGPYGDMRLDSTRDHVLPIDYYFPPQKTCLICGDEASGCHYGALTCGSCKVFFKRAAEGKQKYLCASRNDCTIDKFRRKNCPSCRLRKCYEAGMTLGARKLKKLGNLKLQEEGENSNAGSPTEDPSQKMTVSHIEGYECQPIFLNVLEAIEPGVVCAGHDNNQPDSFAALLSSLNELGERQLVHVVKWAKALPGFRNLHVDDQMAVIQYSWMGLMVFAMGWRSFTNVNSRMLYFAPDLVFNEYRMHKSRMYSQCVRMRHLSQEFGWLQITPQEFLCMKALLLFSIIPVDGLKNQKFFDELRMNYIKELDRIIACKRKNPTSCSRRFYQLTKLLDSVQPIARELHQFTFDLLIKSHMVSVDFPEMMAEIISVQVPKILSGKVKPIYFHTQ
How it was run: (§3)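 Androgen-sensitive (AR+) Shionogi cells. Inhibitors and reference compounds were each tested at 0.1 and 1.0 µM. Androgenicity is reported as % cell proliferation versus control, with basal proliferation set to 100%. DHT (0.1 µM) served as androgen reference and hydroxyflutamide as antiandrogen. Data are mean ± SEM of one experiment in triplicate.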

[6] = target: T1, 17-beta-hydroxysteroid dehydrogenase type 3 (Homo sapiens); test: Inhibition of 17Beta-HSD3 expressed in intact HEK293 cells assessed as transformation of [14C]-4-androstene-3,17-dione into [14C]-testosterone in presence of NADPH at 0.1 uM after 1 hr incubation; assay type: cell-based; how it was run: as §2
[7] = target: T2, Androgen receptor (Mus musculus); test: Activation of androgen receptor in androgen-sensitive (AR+) mouse Shionogi cells assessed as stimulation of cell proliferation after 10 days at 1 uM relative to control; how it was run: as §3
[8] = target: T3, 17-beta-hydroxysteroid dehydrogenase type 3 (Homo sapiens, UniProt P37058); test: Inhibition of 17Beta-HSD3 expressed in intact HEK293 cells assessed as transformation of [14C]-4-androstene-3,17-dione into [14C]-testosterone in presence of NADPH after 1 hr incubation; assay type: cell-based; how it was run: as §2
T3 sequence (P37058 whole entry): T1 sequence (whole entry)

SMILES	inhibition [1] [%]	inhibition [2] [%]	inhibition [3] [%]	inhibition [4] [%]	Activity [5]	inhibition [6] [%]	Activity [7]	IC50 [8] [nM]
C[C@]12CC[C@](O)(CN3CCCCC3)C[C@@H]1CC[C@@H]1[C@@H]2CC[C@]2(C)C(=O)CC[C@@H]12	9	19	69	23				
CC(C)(O)C(=O)Nc1ccc([N+](=O)[O-])c(C(F)(F)F)c1					inactive			
C[C@@H]1CN(S(=O)(=O)c2ccccc2C(F)(F)F)[C@@H](C)CN1C[C@@]1(O)CC[C@@]2(C)[C@@H](CC[C@@H]3[C@@H]2CC[C@]2(C)C(=O)CC[C@@H]32)C1	55	92				84	inactive	6
C[C@]12CC[C@@]3(C[C@@H]1CC[C@@H]1[C@@H]2CC[C@]2(C)C(=O)CC[C@@H]12)CN(CCC(CN1CCOCC1)OC(=O)C1CCCCC1)C(=O)O3 (stereo partly specified)					inactive			51
CCN(CC)C[C@@]1(O)CC[C@@]2(C)[C@@H](CC[C@@H]3[C@@H]2CC[C@]2(C)C(=O)CC[C@@H]32)C1	0	10	60	14				
C[C@]12CC[C@](O)(CN3CCN(c4ccccc4)CC3)C[C@@H]1CC[C@@H]1[C@@H]2CC[C@]2(C)C(=O)CC[C@@H]12	13	78	89	68				
C[C@]12CC[C@](O)(Cc3ccccc3)C[C@@H]1CC[C@@H]1[C@@H]2CC[C@]2(C)C(=O)CC[C@@H]12							396%	
C[C@@H]1CN(Cc2cccnc2)[C@@H](C)CN1C[C@@]1(O)CC[C@@]2(C)[C@@H](CC[C@@H]3[C@@H]2CC[C@]2(C)C(=O)CC[C@@H]32)C1	17	47		58				
CCN(Cc1ccccc1)C[C@@]1(O)CC[C@@]2(C)[C@@H](CC[C@@H]3[C@@H]2CC[C@]2(C)C(=O)CC[C@@H]32)C1	42	85	90	94		86	314%	
C[C@]12CC[C@](O)(CN3CCC(N4CCCCC4)CC3)C[C@@H]1CC[C@@H]1[C@@H]2CC[C@]2(C)C(=O)CC[C@@H]12	0	4	69	20				
C[C@]12CC[C@](O)(CN3CCN(Cc4cccc(Cl)c4)CC3)C[C@@H]1CC[C@@H]1[C@@H]2CC[C@]2(C)C(=O)CC[C@@H]12	26	85		75				
CN(Cc1ccccc1)C[C@@]1(O)CC[C@@]2(C)[C@@H](CC[C@@H]3[C@@H]2CC[C@]2(C)C(=O)CC[C@@H]32)C1	28	79	89	92		48		
CCCCN(CCCC)C[C@@]1(O)CC[C@@]2(C)[C@@H](CC[C@@H]3[C@@H]2CC[C@]2(C)C(=O)CC[C@@H]32)C1	13	70	85	90		53		
C[C@]12CC[C@@]3(C[C@@H]1CC[C@@H]1[C@@H]2CC[C@]2(C)C(=O)CC[C@@H]12)CN(Cc1ccccc1)C(=O)O3	21	86	93			44	inactive	
C[C@]12CC[C@](O)(CN3CCN(Cc4ccccc4)CC3)C[C@@H]1CC[C@@H]1[C@@H]2CC[C@]2(C)C(=O)CC[C@@H]12	35	72	90	80		37		
C[C@]12CC[C@](O)(CN3CCC(Cc4ccccc4)CC3)C[C@@H]1CC[C@@H]1[C@@H]2CC[C@]2(C)C(=O)CC[C@@H]12	40	82	90	52				
